This is an account of results in ChEMBL document CHEMBL3351371, “Design and synthesis of phenolic hydrazide hydrazones as potent poly(ADP-ribose) glycohydrolase (PARG) inhibitors” (Bioorg Med Chem Lett, 2014).

As usually defined, the IC50 is the concentration needed to halve the response being measured. The low end stands for inhibition by little substance, the high end for a need for much substance.

A value given as a limit tells only on which side of the number the result lay.

This experiment deals with Poly(ADP-ribose) glycohydrolase (Rattus norvegicus, UniProt Q9QYM2). The experiment in a line: Inhibition of rat testis GST-tagged PARG catalytic activity after 30 mins using [32P]poly(ADP-ribose) by radioassay. In outline:
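Recombinant rat PARG (from testis cDNA) expressed in E. coli as GST fusion (GST-RPG, 136 kDa), 15 ng per reaction. Compound in DMSO added to 4 μM [32P]poly(ADP-ribose) in 20 mM potassium phosphate pH 7.5, 50 mM KCl, 10 mM 2-mercaptoethanol; 37 °C, 30 min; stopped with 1% SDS (final). PEI-cellulose TLC (0.1 M LiCl/3 M AcOH/3 M urea), imaging-plate radioactivity; activity from fraction of degradation products.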

Chain of Poly(ADP-ribose) glycohydrolase (Q9QYM2 whole entry, the tested form may be a part): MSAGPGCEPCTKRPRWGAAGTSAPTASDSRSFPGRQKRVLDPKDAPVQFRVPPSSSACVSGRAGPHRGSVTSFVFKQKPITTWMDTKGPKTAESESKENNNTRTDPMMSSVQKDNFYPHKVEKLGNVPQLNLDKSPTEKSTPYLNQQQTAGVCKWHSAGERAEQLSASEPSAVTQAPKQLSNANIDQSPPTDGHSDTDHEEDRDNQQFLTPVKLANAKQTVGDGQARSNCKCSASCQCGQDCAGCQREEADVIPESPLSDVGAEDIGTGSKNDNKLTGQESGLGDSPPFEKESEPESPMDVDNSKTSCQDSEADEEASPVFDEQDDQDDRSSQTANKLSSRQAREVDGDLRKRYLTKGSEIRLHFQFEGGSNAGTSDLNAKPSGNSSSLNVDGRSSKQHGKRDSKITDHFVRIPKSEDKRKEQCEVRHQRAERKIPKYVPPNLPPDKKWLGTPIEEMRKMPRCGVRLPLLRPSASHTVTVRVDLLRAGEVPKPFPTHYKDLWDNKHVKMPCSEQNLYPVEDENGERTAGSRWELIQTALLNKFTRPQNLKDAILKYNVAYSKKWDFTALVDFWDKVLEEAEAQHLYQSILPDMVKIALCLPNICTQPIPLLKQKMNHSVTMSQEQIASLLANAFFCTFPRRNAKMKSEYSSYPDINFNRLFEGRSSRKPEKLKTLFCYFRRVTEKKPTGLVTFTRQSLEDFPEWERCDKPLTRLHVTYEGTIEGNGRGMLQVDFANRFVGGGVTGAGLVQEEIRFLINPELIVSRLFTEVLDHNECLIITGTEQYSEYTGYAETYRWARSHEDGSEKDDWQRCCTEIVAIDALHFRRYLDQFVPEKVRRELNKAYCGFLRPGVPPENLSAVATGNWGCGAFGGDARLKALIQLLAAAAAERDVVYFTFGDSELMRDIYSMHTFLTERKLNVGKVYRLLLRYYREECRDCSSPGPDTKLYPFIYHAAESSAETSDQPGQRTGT

As to `O=C(N/N=C/c1cc(O)c(O)c(O)c1)c1ccc(C(=O)N/N=C/c2cc(O)c(O)c(O)c2)cc1`, the half-maximal inhibitory concentration (IC50) stood at 2.1 µM.

As to `O=C(CC(=O)N/N=C/c1cc(O)c(O)c(O)c1)N/N=C/c1cc(O)c(O)c(O)c1`, the half-maximal inhibitory concentration (IC50) turned out to be 15.4 µM.

Compound `O=C(N/N=C/c1ccc(O)c(O)c1O)C(=O)N/N=C/c1ccc(O)c(O)c1O` had a 50% inhibitory concentration (IC50) of 3.1 µM.

The compound `O=C(N/N=C/c1c(O)cc(O)cc1O)c1ccc(C(=O)N/N=C/c2c(O)cc(O)cc2O)cc1` yielded an IC50 of 9.9 µM.

Regarding `O=C(CCC(=O)N/N=C/c1cc(O)c(O)c(O)c1)N/N=C/c1cc(O)c(O)c(O)c1`, the half-maximal inhibitory concentration (IC50) is 8.2 µM.

Turning to `O=C(N/N=C/c1ccc(O)c(O)c1)c1cccc(C(=O)N/N=C/c2ccc(O)c(O)c2)c1`, the IC50 came out at 19.2 µM.

Turning to `O=C(CCCC(=O)N/N=C/c1ccc(O)c(O)c1O)N/N=C/c1ccc(O)c(O)c1O`, it took 13.9 µM to reach half-maximal inhibition (IC50).

The compound `O=C(CCC(=O)N/N=C/c1ccc(O)c(O)c1O)N/N=C/c1ccc(O)c(O)c1O` yielded a 50% inhibitory concentration (IC50) of 9.8 µM.

In turn, `O=C(O[C@H]1[C@H](O)[C@@H](CO)OC(O)[C@@H]1O)c1cc(O)c(O)c(O)c1` (stereo partly drawn) gave a half-maximal inhibitory concentration (IC50) of 0.95 µM.

`O=C(N/N=C/c1cc(O)c(O)c(O)c1)c1cccc(C(=O)N/N=C/c2cc(O)c(O)c(O)c2)c1`: the IC50 was 3.2 µM.

The compound `O=C(N/N=C/c1ccc(O)cc1O)c1cccc(C(=O)N/N=C/c2ccc(O)cc2O)c1` showed an IC50 of 40.1 µM.

Regarding `O=C(N/N=C/c1cc(O)c(O)c(O)c1)C(=O)N/N=C/c1cc(O)c(O)c(O)c1`, the IC50 turned out to be 2.8 µM.

Compound `O=C(O)CCN1C(=O)/C(=C2\C(=O)c3cc(Br)ccc3N2Cc2c(Cl)cccc2Cl)SC1=S` gave an IC50 of 2.9 µM.

Compound `O=C(CCCC(=O)N/N=C/c1cc(O)c(O)c(O)c1)N/N=C/c1cc(O)c(O)c(O)c1` gave a concentration for half-maximal inhibition (IC50) of 27.4 µM.

Take `O=C(N/N=C/c1ccc(O)cc1O)c1ccc(C(=O)N/N=C/c2ccc(O)cc2O)cc1`: the 50% inhibitory concentration (IC50) was > 75 µM.

Turning to `O=C(N/N=C/c1ccc(O)c(O)c1O)c1cccc(C(=O)N/N=C/c2ccc(O)c(O)c2O)c1`, the IC50 was 3.1 µM.

For `O=C(N/N=C/c1cccc(O)c1O)c1ccc(C(=O)N/N=C/c2cccc(O)c2O)cc1`, the IC50 was > 75 µM.

`O=C(N/N=C/c1c(O)cc(O)cc1O)c1cccc(C(=O)N/N=C/c2c(O)cc(O)cc2O)c1` registered an IC50 of 18.8 µM.

Compound `O=C(CC(=O)N/N=C/c1ccc(O)c(O)c1O)N/N=C/c1ccc(O)c(O)c1O` came in with an IC50 of 1.6 µM.

For `O=C(N/N=C/c1ccc(O)c(O)c1O)c1ccc(C(=O)N/N=C/c2ccc(O)c(O)c2O)cc1`, the 50% inhibitory concentration (IC50) is 1 µM.

Take `O=C(N/N=C/c1ccc(O)c(O)c1)c1ccc(C(=O)N/N=C/c2ccc(O)c(O)c2)cc1`: the IC50 was > 75 µM.

As to `O=C(N/N=C/c1cccc(O)c1O)c1cccc(C(=O)N/N=C/c2cccc(O)c2O)c1`, the midpoint of inhibition, the IC50, lay at 14.8 µM.

Take `Nc1ncnc2c1ncn2[C@@H]1O[C@H](CO[P@](=O)(O)O[P@@](=O)(O)OC[C@H]2NC[C@H](O)[C@@H]2O)[C@@H](O)[C@H]1O` [ADENOSINE DIPHOSPHATE (HYDROXYMETHYL)PYRROLIDINEDIOL]: half-maximal inhibition (IC50) was put at 0.1 µM.
